Laboratory results reported in article PMC4785611 (British Journal of Haematology, 2016).
Entries after “also recorded” stand apart in the source; their conditions may differ.

Assays:
[1] = test system: patients with multiple myeloma; conditions: of 526 patients; ref Siegel et al, 2013; cited from earlier work
[2] = test system: Japanese patients with relapsed and/or refractory multiple myeloma; assay: Phase 1/2 study ONO-7057-01: adverse events; type: in vivo, human
Outline: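 Safety set was all patients given ≥1 IV dose (10 min; Days 1, 2, 8, 9, 15, 16 of 28-day cycles). Pre-medication was 4 mg oral or IV dexamethasone, with hydration in Cycle 1. Cycle 1 also had prophylactic antibiotics, plus acyclovir if herpes history. Patients with Grade ≥3 or painful Grade 2 PN or prior ILD were excluded. AEs were graded by NCI-CTCAE v4.0 through Cycle 6, with later cycles included.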

[3] = test system: Japanese patients with relapsed and/or refractory multiple myeloma; assay: Phase 1 dose escalation: dose-limiting toxicity in Cycle 1; type: in vivo, human; conditions: for Dose-limiting toxicity (DLT): Cycle 1
Outline: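 Test compound was given IV over 10 min on Days 1, 2, 8, 9, 15 and 16 of 28-day cycles. The 20/27 arm received 20 mg/m2 on Days 1–2 of Cycle 1 and 27 mg/m2 from Day 8. Three or six patients per cohort: 1/3 DLT added three patients. At 2/3 or 3/6, the prior level became the recommended dose. No G-CSF was allowed during Cycle 1 evaluation.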

CC(C)C[C@H](NC(=O)[C@H](CCc1ccccc1)NC(=O)CN1CCOCC1)C(=O)N[C@@H](Cc1ccccc1)C(=O)N[C@@H](CC(C)C)C(=O)[C@@]1(C)CO1 [carfilzomib]
PN Grade ≥3, patients, integrated analysis [1]: seven | Peripheral neuropathy under study treatment, preferred terminology (Grade) ([2]; Patient No. 1, 20 mg/m^2, baseline PN Grade 1, worst PN Grade before the study 3): Peripheral neuropathy (2) | Interstitial lung disease (ILD) ([2]; Total, N = 50): No ILD was observed | AEs leading to death ([2]; during administration period or within 30 days after final administration): No AEs led to death | New PN in patients who had never experienced PN before enrolment ([2]; five patients without PN history): no new cases of PN occurred and did not develop PN and none | Patients with PN at baseline in whom carfilzomib exacerbated PN ([2]; of 35 patients with PN at baseline): three | Patients believed to have infections leading to treatment interruption (pneumonia, fever) ([2]; of the 24 patients whose treatment was interrupted): three | Patients with treatment interrupted because of neutropenia ([2]; of the 24 patients whose treatment was interrupted, seven events): five | Dose-limiting toxicity (DLT) ([3]; 15 mg/m^2 cohort, four patients (one not evaluable)): no DLT was observed | Dose-limiting toxicity (DLT) ([3]; 20/27 mg/m^2 cohort, seven patients (one not evaluable)): no DLT was observed | Maximum tolerated dose (MTD) ([3]; doses 15, 20 and 20/27 mg/m^2): did not reach the maximum tolerated dose; also recorded: did not reach the MTD
